From the array DNA melting data of Ke et al. (doi:10.1101/2024.01.08.574731)

Legend:
[1] = folding enthalpy; higher = less favourable; fluorescence melt of hairpins on a sequencing array, two-state fit; settings: sodium 0.088 M
Outline: (§1)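 Two-state fits, bootstrapped, provided melting temperature and folding enthalpy from Cy3 fluorescence normalised to pre-quench Cy3 and to control constructs. Library hairpins with annealed Cy3 and quencher oligos were imaged on a sequenced MiSeq flow cell in 50 mM Na-HEPES pH 8.0, 25 mM NaCl, at 2.5 °C intervals up to 60 °C. Four replicates were combined with inverse-variance weighting. A 9.35 °C upward shift was applied to fitted temperatures to match UV melts.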

[2] = melting temperature; fluorescence melt of hairpins on a sequencing array, two-state fit, raised by 9.35 °C to match UV melts; settings: sodium 0.088 M
Outline: as §1

Row | Sequence | folding enthalpy [1] | Tm [2]
1 | GCAGGCGGAAACGTCTGC ((((.((....)).)))) | -35.3 kcal/mol | 63.1 °C
2 | GGTCCCACGAAAGTGACC (((..(((....)))))) | -15.8 kcal/mol | 36.8 °C
3 | GCCTCGCGAAAGCGGCGC ((..(((....)))..)) | -16.4 kcal/mol | 58.5 °C
4 | GGACGCGGAAACGCACCC ((..(((....)))..)) | -10.1 kcal/mol | 33.7 °C
5 | GCCAAGCGAAAGCAGGGC (((..((....))..))) | -26.4 kcal/mol | 60.4 °C
6 | GATCGTTGCACGATC ((((((...)))))) | -38.6 kcal/mol | 60.7 °C
7 | GTATGCGGAAACGCGTAC (((.(((....))).))) | -31.9 kcal/mol | 55 °C
8 | GAAGGAGGAAACTCCTTC (((((((....))))))) | -33.6 kcal/mol | 58.3 °C
9 | GCAGACACGAAAGTGTGC (((..(((....)))))) | -15.3 kcal/mol | 46.8 °C
10 | GTCTGCCGAAAGGCTGAC (((.(((....))).))) | -30.5 kcal/mol | 62.1 °C
11 | GGGGTCGGAAACAACCCC (((((.(....).))))) | -31.7 kcal/mol | 48.3 °C
12 | GGCACAGAAATGTGCC ((((((....)))))) | -35.9 kcal/mol | 66.5 °C
13 | GATCCCGAAAGGGATATC ((((((....)))..))) | -15.6 kcal/mol | 52 °C
14 | GTATTTGGAAACAAATGC (.(((((....))))).) | -28.4 kcal/mol | 39.9 °C
15 | GCCGGGGGAAACCCCGAC (.(((((....))))).) | -13.2 kcal/mol | 51.8 °C
16 | GCGATACGAAAGTACCGC (((.(((....))).))) | -43.2 kcal/mol | 54.2 °C
17 | GTCCCCGAAAGGGCTGAC ((((((....)))..))) | -11.7 kcal/mol | 34.8 °C
18 | GTCTCCCGAAAGGGGGAC (((.(((....))).))) | -32.4 kcal/mol | 65.9 °C
19 | GCGGACGAAAGTCCTCGC ((((((....)))..))) | -14.4 kcal/mol | 51.2 °C
20 | GGTTTTTCGAAAGAAACC (((..(((....)))))) | -18.8 kcal/mol | 34 °C
21 | GATGGAGGAAACTCCATC (((((((....))))))) | -38.5 kcal/mol | 59 °C
22 | GCGTTCCGACGC ((((....)))) | -27.8 kcal/mol | 58 °C
23 | GATCACAGCAGTGATC ((((((....)))))) | -40.3 kcal/mol | 59.5 °C

Row | Sequence | folding enthalpy [1] | Tm [2]
24 | GATCCGGTTTCGGATC ((((((....)))))) | -44.2 kcal/mol | 59.5 °C
25 | GTGGCAGGAAACTGTCAC (((.(((....))).))) | -41 kcal/mol | 54.3 °C
26 | GATCTCCTTGAGATC ((((((...)))))) | -40.6 kcal/mol | 54.4 °C
27 | GATCATGGAGATGATC ((((((....)))))) | -37.5 kcal/mol | 49.7 °C
28 | GTCAGTACGAAAGTAGAC (((..(((....)))))) | -17.2 kcal/mol | 31 °C
29 | GATCAGGCCGCTGATC ((((((....)))))) | -41.3 kcal/mol | 51.8 °C
30 | CGCGGACCACTCCGCG ((((((....)))))) | -32.7 kcal/mol | 64 °C
31 | GCTTTTCGAAAGAATAGC (((.(((....))).))) | -29.3 kcal/mol | 44 °C
32 | GTGCTCGAAAGAGGTCAC ((((((....)))..))) | -15.8 kcal/mol | 35.5 °C
33 | GGATCGGGAAACCGGTTC (.(.(((....))).).) | -20.1 kcal/mol | 38.2 °C
34 | GGGGTCGAAAGACTACCC ((((((....)))..))) | -18 kcal/mol | 45.2 °C
35 | GTCGGCACGAAAGTGGAC (((..(((....)))))) | -12.3 kcal/mol | 34.7 °C
36 | GATCGTGATCACGATC ((((((....)))))) | -53 kcal/mol | 58.2 °C
37 | GTAACAGGAAACTGCTAC (((.(((....))).))) | -29.1 kcal/mol | 32 °C
38 | GCGAGGCGAAAGCCTGGC ((.((((....)))).)) | -24.8 kcal/mol | 66.5 °C
39 | GATCTAACCTTAGATC ((((((....)))))) | -39.6 kcal/mol | 42.2 °C
40 | GCACCGCGAAAGCACTGC (((..((....))..))) | -8.63 kcal/mol | 31.2 °C
41 | GCTAACCGAAAGGTAAGC (((.(((....))).))) | -30.8 kcal/mol | 52.1 °C
42 | GTCGTGTCGAAAGACGAC (((..(((....)))))) | -19.9 kcal/mol | 48.9 °C
43 | GACCTCGGAAACGAGACC (..((((....))))..) | -11.8 kcal/mol | 26.1 °C
44 | GCTAATCGAAAGATCAGC (((.(((....))).))) | -29.4 kcal/mol | 41.2 °C
45 | GATCTCATACGAGATC ((((((....)))))) | -37.8 kcal/mol | 52.6 °C
46 | GATCCATGCTGGATC ((((((...)))))) | -35.3 kcal/mol | 52 °C

Row | Sequence | folding enthalpy [1] | Tm [2]
47 | GACACCGGAAACGGTATC ((.((((....)))).)) | -15.9 kcal/mol | 36.1 °C
48 | GACGAGGGAAACCCCGTC ((((.((....)).)))) | -31.4 kcal/mol | 51 °C
49 | GGACTCGGAAACGGGTCC ((((.((....)).)))) | -36.4 kcal/mol | 57.4 °C
50 | GTCGCGGGAAACTGCGGC (.(((.(....).))).) | -27.1 kcal/mol | 54.7 °C
51 | GCGATTCCTCGC ((((....)))) | -22.4 kcal/mol | 49.5 °C
52 | GGGCTGGGAAACCAGTCC ((.((((....)))).)) | -42.5 kcal/mol | 57.3 °C
53 | GTGGCTCCGAAAGGACAC (((..(((....)))))) | -14.6 kcal/mol | 47.8 °C
54 | GTTCTCGCGAAAGCGAAC (((..(((....)))))) | -7.5 kcal/mol | 27.8 °C
55 | GCATTGCGAAAGCATTGC (((.(((....))).))) | -52.2 kcal/mol | 55.4 °C
56 | GCCGACGAAAGTCAGGC ((((((....))).))) | -39.5 kcal/mol | 64.1 °C
57 | GTACGCGAAAGCGTGTAC ((((((....)))..))) | -9.86 kcal/mol | 38 °C
58 | GCGACCGGAAACGATCGC ((((.((....)).)))) | -38.7 kcal/mol | 55 °C
59 | GAAGCCGGAAACAGCTTC (((((.(....).))))) | -29.2 kcal/mol | 42.8 °C
60 | GACATAGGAAACTACGTC (((.(((....))).))) | -15.1 kcal/mol | 30 °C
61 | GGTCCTCGAAAGAGCACC (((.(((....))).))) | -27.1 kcal/mol | 38.5 °C
62 | GAAGGCGAAAGCCGTTC ((((((....))).))) | -8.18 kcal/mol | 43 °C
63 | GCTGGGCGAAAGCCATGC ((..(((....)))..)) | -19.2 kcal/mol | 55.1 °C
64 | GTAGCAGAAATGCTAC ((((((....)))))) | -35.4 kcal/mol | 55.9 °C
65 | GCTGGACCGAAAGGTAGC (((..(((....)))))) | -18.5 kcal/mol | 39.5 °C
66 | GCTAGAGGAAACTTTAGC ((((.((....)).)))) | -20.8 kcal/mol | 35 °C
67 | GAACGCGAAAGCGTTTTC ((((((....)))..))) | -11.6 kcal/mol | 56.6 °C
68 | GCCATCGCGAAAGCGGGC (((..(((....)))))) | -17.4 kcal/mol | 53.9 °C
69 | GATTGACGAAAGTCCATC (((.(((....))).))) | -23 kcal/mol | 39.3 °C

Row | Sequence | folding enthalpy [1] | Tm [2]
70 | GGACTGGCGAAAGCCTCC (((..(((....)))))) | -9.14 kcal/mol | 31.6 °C
71 | CGAGCCGGAAACGGTCG (((.(((....)))))) | -27.3 kcal/mol | 48.6 °C
72 | GCGGCCGGAAACGACCGC ((((.((....)).)))) | -34.9 kcal/mol | 67.2 °C
73 | GATCAGCCTCTGATC ((((((...)))))) | -38.5 kcal/mol | 47.9 °C
74 | GCCTGGCGAAAGCTGGGC (((..((....))..))) | -28.2 kcal/mol | 64.4 °C
75 | GCTACCGAAAGGTAGAGC ((((((....)))..))) | -19.1 kcal/mol | 53.7 °C
76 | GGAGAAGGAAACTCCTCC ((((.((....)).)))) | -22.6 kcal/mol | 36 °C
77 | GTGCAGCCGAAAGGCCAC (((..(((....)))))) | -12.7 kcal/mol | 49.1 °C
78 | GGTAGGGGAAACCCCACC (((.(((....))).))) | -23.7 kcal/mol | 46.2 °C
79 | GCTCTGGGAAACCAGAAC (.(((((....))))).) | -16.9 kcal/mol | 37.1 °C
80 | GTAAAGCGAAAGCTGTAC (((.(((....))).))) | -20.4 kcal/mol | 44.4 °C
81 | GCCAAACGAAAGTTGGC (((.(((....)))))) | -34.5 kcal/mol | 56.8 °C
82 | GTGTTCCGAAAGGAGCAC (((.(((....))).))) | -41.8 kcal/mol | 59.3 °C
83 | GATCCTCGGAGGATC ((((((...)))))) | -33.5 kcal/mol | 51.6 °C
84 | GCTTTAGGAAACTAAAGC (((((((....))))))) | -39.1 kcal/mol | 54.4 °C
85 | GCACTCACGAAAGTGTGC (((..(((....)))))) | -23 kcal/mol | 48.7 °C
86 | GGAGTGCGAAAGCATCC (((.(((....)))))) | -17.1 kcal/mol | 48.2 °C
87 | GGCTGAGGAAACCCAGCC (((((.(....).))))) | -41.9 kcal/mol | 55 °C
88 | GGCTACGAAAGTACAGCC ((((((....)))..))) | -26.9 kcal/mol | 48 °C
89 | GGTCCCGGAAACGGAACC (((.(((....))).))) | -36 kcal/mol | 48 °C
90 | GATCCGTAAGCGGATC ((((((....)))))) | -35.3 kcal/mol | 59.3 °C
91 | GTCTAGTCGAAAGACGAC (((..(((....)))))) | -14.3 kcal/mol | 39.4 °C
92 | GATCCATACTGGATC ((((((...)))))) | -37.6 kcal/mol | 51.4 °C
